Assay results: ChEMBL document CHEMBL5053485, “Targeting Acute Myelogenous Leukemia Using Potent Human Dihydroorotate Dehydrogenase Inhibitors Based on the 2-Hydroxypyrazolo[1,5-a]pyridine Scaffold: SAR of the Biphenyl Moiety” (J Med Chem, 2021)
One block for each compound: values may come before it. Active and inactive are the calls of the source. No cut-off for these calls is given here.

Legend:
[1] = n-Octanol/PBS partition coefficient, logD of the compound at pH 7.4 incubated for 20 mins by shake flask method; format: physicochemical
THP-1 [2] = assay: Induction of cell differentiation in human THP-1 cells assessed as CD14 expression at 0.1 uM after 3 days by flow cytometric analysis; format: functional, cell-based; details: time 3.0 day
THP-1 [3] = assay: Induction of apoptosis in human THP-1 cells at 0.1 uM after 3 days by Annexin-V-FITC staining based flow cytometry relative to control; format: functional, cell-based; details: time 3.0 day
Method in brief: (§1)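 After 3 days, annexin V-FITC was read by flow cytometry. Significance versus DMSO used two-tailed paired t tests (P < 0.05). The assay was also run with 100 μM uridine.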

THP-1 [4] = assay: Induction of cell differentiation in human THP-1 cells assessed as CD14 expression at 1 uM after 3 days by flow cytometric analysis; format: functional, cell-based; details: time 3.0 day
THP-1 [5] = assay: Induction of apoptosis in human THP-1 cells at 1 uM after 3 days by Annexin-V-FITC staining based flow cytometry relative to control; format: functional, cell-based; details: time 3.0 day; method in brief: as §1
[6] = Protein binding in human serum at 50 uM after 1 hr by RP-UHPLC method; format: ADME, cell-free; details: read-out: PB (converted)
Jurkat = assay: Cytotoxicity against human Jurkat cells assessed as concentration required to induce more than 30% cytotoxicity incubated for 3 days by CSFE dye based assay; format: cell-based; details: 72 h, time 3 day
[7] = Metabolic stability in Sprague-Dawley rat liver microsomes assessed as parent compound remaining after 30 mins; format: ADME, Microsome; details: 0.5 h
Method in brief: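 The regenerating system contained MgCl₂, NADP⁺, Glu6P and G6PDH. Controls were heat-inactivated microsomes and no regenerating system. Samples taken at 0–120 min were quenched in cold acetonitrile and analysed by HPLC–HRMS.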

[8] = Solubility of compound in PBS at pH 7.4 after 24 hrs by UHPLC analysis; format: physicochemical

Compound: O=C(Nc1c(F)c(F)c(-c2cccc(O)c2)c(F)c1F)c1c(O)nn2ccccc12
Activity (THP-1 [4]): inactive | Activity (THP-1 [5]): inactive

Compound: COc1cccc(-c2c(F)c(F)c(NC(=O)c3c(O)nn4ccccc34)c(F)c2F)c1
Activity (THP-1 [2]): Active | Activity (THP-1 [3]): Active

Compound: O=C(Nc1c(F)c(F)c(-c2cccc(OC(F)(F)F)c2)c(F)c1F)c1c(O)nn2ccccc12
Activity (Jurkat): > 100 µM | Activity (THP-1 [2]): Active | Activity (THP-1 [3]): Active

Compound: O=C(Nc1c(F)c(F)c(-c2cccnc2)c(F)c1F)c1c(O)nn2ccccc12
Activity (THP-1 [4]): inactive | Activity (THP-1 [5]): inactive

Compound: O=C(Nc1c(F)c(F)c(-c2ccccc2)c(F)c1F)c1c(O)nn2c(Cl)cccc12
solubility at 24 h [8]: < 6 µM

Compound: CCn1c(CO)nn(-c2cc(O[C@@H](C)C(F)(F)F)c(C(=O)Nc3c(F)cccc3Cl)cc2F)c1=O
logD at 20 min [1]: 2.7 | solubility at 24 h [8]: < 1 µM | fraction unbound at 1 h, 50 µM [6]: 0.099

Compound: O=C(Nc1c(F)c(F)c(-c2ccnc(C(F)(F)F)c2)c(F)c1F)c1c(O)nn2ccccc12
Activity (THP-1 [4]): inactive | Activity (THP-1 [5]): inactive

Compound: O=C(Nc1c(F)c(F)c(-c2cccc(C(F)(F)F)c2)c(F)c1F)c1c(O)nn2ccccc12
Activity (Jurkat): > 100 µM | Activity (THP-1 [2]): Active | Activity (THP-1 [3]): Active

Compound: O=C(Nc1c(F)c(F)c(N2CCOCC2)c(F)c1F)c1c(O)nn2ccccc12
Activity (THP-1 [4]): inactive | Activity (THP-1 [5]): inactive

Second part, led by results:

logD at 20 min [1]: 2.09
Compound: O=C(Nc1c(F)c(F)c(-c2cccc(F)c2)c(F)c1F)c1c(O)nn2ccccc12
Activity (THP-1 [2]): Active | Activity (THP-1 [3]): Active

logD at 20 min [1]: 1.83
Compound: Cc1c(-c2ccc(-c3ccccc3F)cc2)nc2ccc(F)cc2c1C(=O)O [BREQUINAR]

fraction unbound at 1 h, 50 µM [6]: < 0.01
Compound: COc1cccc(-c2cc(F)c(Nc3ncccc3C(=O)O)c(F)c2)c1 [ASLAN-003]

Stability [7]: Unstable
Compound: CCCOc1cccc(-c2c(F)c(F)c(NC(=O)c3c(O)nn4ccccc34)c(F)c2F)c1
Activity (Jurkat): > 100 µM | Activity (THP-1 [2]): Active | Activity (THP-1 [3]): Active

solubility at 24 h [8]: < 6 µM
Compound: O=C(Nc1c(F)c(F)c(-c2ccccc2)c(F)c1F)c1c(O)nn2c1CCCC2
